The record followed here is ChEMBL document CHEMBL4145462, “Nitrogen-containing ecdysteroid derivatives vs. multi-drug resistance in cancer: Preparation and antitumor activity of oximes, oxime ethers and a lactam” (Eur J Med Chem, 2018).

ABCB1 (P-glycoprotein), sequence (P08183 whole entry): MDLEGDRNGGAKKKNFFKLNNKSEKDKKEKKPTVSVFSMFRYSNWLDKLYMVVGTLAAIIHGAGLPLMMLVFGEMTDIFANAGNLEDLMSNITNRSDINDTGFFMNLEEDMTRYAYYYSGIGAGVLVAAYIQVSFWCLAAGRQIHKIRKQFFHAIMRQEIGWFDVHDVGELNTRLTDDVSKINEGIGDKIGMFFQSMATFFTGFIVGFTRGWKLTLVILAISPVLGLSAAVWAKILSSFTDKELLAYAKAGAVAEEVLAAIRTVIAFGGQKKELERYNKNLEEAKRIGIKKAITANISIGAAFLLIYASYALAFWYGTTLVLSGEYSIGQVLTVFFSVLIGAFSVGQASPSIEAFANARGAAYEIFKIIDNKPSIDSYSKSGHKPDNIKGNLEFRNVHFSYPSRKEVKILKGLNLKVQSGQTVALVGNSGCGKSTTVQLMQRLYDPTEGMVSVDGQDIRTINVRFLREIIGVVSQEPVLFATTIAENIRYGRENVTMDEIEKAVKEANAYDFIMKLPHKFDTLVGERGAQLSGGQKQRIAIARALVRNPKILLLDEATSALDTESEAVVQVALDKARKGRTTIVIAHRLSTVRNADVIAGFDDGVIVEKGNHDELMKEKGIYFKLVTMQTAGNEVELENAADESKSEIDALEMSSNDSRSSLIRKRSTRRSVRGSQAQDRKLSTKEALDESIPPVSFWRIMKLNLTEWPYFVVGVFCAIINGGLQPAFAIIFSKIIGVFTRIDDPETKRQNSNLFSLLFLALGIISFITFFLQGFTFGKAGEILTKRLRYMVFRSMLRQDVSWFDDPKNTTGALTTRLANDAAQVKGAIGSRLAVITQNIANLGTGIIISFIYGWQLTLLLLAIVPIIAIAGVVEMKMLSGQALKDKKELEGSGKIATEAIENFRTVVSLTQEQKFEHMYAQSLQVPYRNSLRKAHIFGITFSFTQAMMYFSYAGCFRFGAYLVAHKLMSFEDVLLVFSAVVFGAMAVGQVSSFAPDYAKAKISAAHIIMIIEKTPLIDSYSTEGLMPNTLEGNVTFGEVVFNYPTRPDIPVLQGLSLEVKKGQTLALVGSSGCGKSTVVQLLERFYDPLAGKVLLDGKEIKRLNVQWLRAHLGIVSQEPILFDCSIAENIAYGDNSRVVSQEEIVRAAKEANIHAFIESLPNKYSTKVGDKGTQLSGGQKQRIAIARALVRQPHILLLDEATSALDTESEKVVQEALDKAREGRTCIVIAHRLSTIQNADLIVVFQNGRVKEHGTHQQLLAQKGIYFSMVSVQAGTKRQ

For one data set, the system named is HeLa. Description: Antiproliferative activity against human HeLa cells after 72 hrs by MTT assay.
Conditions: not given
It is filed as functional, cell-based. The essentials: (§1)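 Cells grown in MEM with 10% FCS, 1% non-essential amino acids and 1% penicillin-streptomycin. Seeded at 5000 cells/well, exposed to 0.1–30.0 µM compound for 72 h. MTT (5 mg/ml solution) was then added for 4 h, formazan dissolved in DMSO, and absorbance read at 545 nm. Cisplatin served as positive control. IC50 came from sigmoidal dose–response fits (log inhibitor vs normalized response, variable slope).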
A general note: Tetrazolium assays rely on reduction of a dye to a coloured formazan, in cell work by metabolically active cells.
The IC50 is the concentration that inhibits the measured activity by half. For `CCO/N=C1/C=C2C3=CC[C@H]([C@@]4(C)OC(C)(C)O[C@@H]4CCC(C)(C)O)[C@@]3(C)CC[C@@H]2[C@@]2(C)C[C@@H]3OC(C)(C)O[C@@H]3C[C@@H]12`, the IC50 was determined as 30 µM.

Another data set concerns SiHa. In words: Antiproliferative activity against human SiHa cells after 72 hrs by MTT assay. Format: functional, cell-based.
Conditions: not given
The essentials: as §1
`CCO/N=C1/C=C2C3=CC[C@H]([C@@]4(C)OC(C)(C)O[C@@H]4CCC(C)(C)O)[C@@]3(C)CC[C@@H]2[C@@]2(C)C[C@@H]3OC(C)(C)O[C@@H]3C[C@@H]12` registered an IC50 of more than 30 µM.

A further data set concerns MDA-MB-231. In words: Antiproliferative activity against human MDA-MB-231 cells after 72 hrs by MTT assay. It is filed as functional, cell-based. The following applies: MDA-MB-231, 72 h. The gist of the method: as §1
On to `CCO/N=C1/C=C2C3=CC[C@H]([C@@]4(C)OC(C)(C)O[C@@H]4CCC(C)(C)O)[C@@]3(C)CC[C@@H]2[C@@]2(C)C[C@@H]3OC(C)(C)O[C@@H]3C[C@@H]12`, for which the IC50 stood at 26 µM.

Another data set relates to MCF7. Description: Antiproliferative activity against human MCF7 cells after 72 hrs by MTT assay. It is filed as functional, cell-based. The following applies: MCF7, 72 h. The gist of the method:
as §1
In the case of `CCO/N=C1/C=C2C3=CC[C@H]([C@@]4(C)OC(C)(C)O[C@@H]4CCC(C)(C)O)[C@@]3(C)CC[C@@H]2[C@@]2(C)C[C@@H]3OC(C)(C)O[C@@H]3C[C@@H]12`, the IC50 was 19.6 µM.

Tested on in another data set: not listed separately
Description: Cytotoxicity against mouse L5178 cells expressing human ABCB1 after 48 hrs by MTT assay. It is filed as functional, cell-based. The following applies: L5178, 48 h. The essentials: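 Parental mouse lymphoma L5178 and the MDR line made by pHa MDR1/A retrovirus transfection, selected with 60 µg/L colchicine. Grown in McCoy's 5A with horse serum at 37°C, 5% CO2. 5 x 10^4 cells/well, serial compound dilutions, 48 h. MTT added to 0.5 mg/mL final for 4 h, then 10% SDS in 0.01 M HCl overnight, OD read at 540 and 630 nm. IC50 taken as median cytotoxic activity (Dm) from control lanes of checkerboard plates, n=2.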
On to `CCO/N=C1/C=C2C3=CC[C@H]([C@@]4(C)OC(C)(C)O[C@@H]4CCC(C)(C)O)[C@@]3(C)CC[C@@H]2[C@@]2(C)C[C@@H]3OC(C)(C)O[C@@H]3C[C@@H]12`, for which the IC50 worked out at 58.9 µM.

Another data set concerns the target ABCB1 (P-glycoprotein) (Homo sapiens, UniProt P08183). Description: Inhibition of human ABCB1 expressed in mouse L5178 cells assessed as increase in rhodamine-123 accumulation at 20 uM after 10 mins by flow cytometric analysis relative to control. Format: cell-based. The following applies: mouse L5178 cells expressing human ABCB1, probe rhodamine-123. The essentials:
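Cells at 2 × 10^6/mL were preincubated 10 min with compound. Rhodamine 123 then added to 5.2 µM final, 20 min at 37 °C. Cells washed twice in PBS, resuspended and read by flow cytometry. Percent inhibition was scaled between MDR-cell accumulation (0%) and parental L5178 accumulation (100%). Controls: 100 nM tariquidar (positive) and 2% DMSO (negative).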
Background: In flow cytometry, cells or beads pass a laser one at a time.
As a reminder, the inhibition is the drop in the measured response relative to a control, in per cent. Consider `CCO/N=C1/C=C2C3=CC[C@H]([C@@]4(C)OC(C)(C)O[C@@H]4CCC(C)(C)O)[C@@]3(C)CC[C@@H]2[C@@]2(C)C[C@@H]3OC(C)(C)O[C@@H]3C[C@@H]12`, for which the inhibition at 10 min, 20 µM is 108%.

Tested on in another data set: not listed separately
In words: Synergistic cytotoxicity against mouse L5178 cells assessed as combination index at ED50 using 150:1 test compound to doxorubicin ratio after 48 hrs by MTT-based checkerboard microplate method.
Conditions: not given
Format: functional. The essentials: (§2)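 Checkerboard microplate combinations of compound with doxorubicin at constant molar ratios. 5 × 10^4 cells/well in McCoy's 5A, 48 h at 37°C, 5% CO2. MTT added to 0.5 mg/mL final for 4 h, SDS/HCl overnight, OD read at 540 and 630 nm. Combination indices derived per ratio for 50%, 75% and 90% growth inhibition by median-effect analysis.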
In the case of `CCO/N=C1/C=C2C3=CC[C@H]([C@@]4(C)OC(C)(C)O[C@@H]4CCC(C)(C)O)[C@@]3(C)CC[C@@H]2[C@@]2(C)C[C@@H]3OC(C)(C)O[C@@H]3C[C@@H]12`, the CI amounted to 0.21.

Tested on in a further data set: not listed separately
Description: Synergistic cytotoxicity against mouse L5178 cells expressing human ABCB1 assessed as combination index at ED50 using 15:1 test compound to doxorubicin ratio after 48 hrs by MTT-based checkerboard microplate method. Format: functional.
Conditions: not given
The essentials:
as §2
Consider `CCO/N=C1/C=C2C3=CC[C@H]([C@@]4(C)OC(C)(C)O[C@@H]4CCC(C)(C)O)[C@@]3(C)CC[C@@H]2[C@@]2(C)C[C@@H]3OC(C)(C)O[C@@H]3C[C@@H]12`, for which the CI is listed as 0.42.

Tested on in another data set: not listed separately
In words: Synergistic cytotoxicity against mouse L5178 cells assessed as combination index at ED90 using 150:1 test compound to doxorubicin ratio after 48 hrs by MTT-based checkerboard microplate method.
Conditions: not given
It is filed as functional. The gist of the method: as §2
With `CCO/N=C1/C=C2C3=CC[C@H]([C@@]4(C)OC(C)(C)O[C@@H]4CCC(C)(C)O)[C@@]3(C)CC[C@@H]2[C@@]2(C)C[C@@H]3OC(C)(C)O[C@@H]3C[C@@H]12`, the CI is 0.56.

Tested on in another data set: not listed separately
In words: Synergistic cytotoxicity against mouse L5178 cells expressing human ABCB1 assessed as combination index at ED75 using 15:1 test compound to doxorubicin ratio after 48 hrs by MTT-based checkerboard microplate method. Format: functional.
Conditions: not given
The essentials: as §2
Regarding `CCO/N=C1/C=C2C3=CC[C@H]([C@@]4(C)OC(C)(C)O[C@@H]4CCC(C)(C)O)[C@@]3(C)CC[C@@H]2[C@@]2(C)C[C@@H]3OC(C)(C)O[C@@H]3C[C@@H]12`, the CI stood at 0.18.

Tested on in another data set: not listed separately
In words: Synergistic cytotoxicity against mouse L5178 cells expressing human ABCB1 assessed as combination index at ED50 using 30:1 test compound to doxorubicin ratio after 48 hrs by MTT-based checkerboard microplate method. Format: functional.
Conditions: not given
The gist of the method:
as §2
Take `CCO/N=C1/C=C2C3=CC[C@H]([C@@]4(C)OC(C)(C)O[C@@H]4CCC(C)(C)O)[C@@]3(C)CC[C@@H]2[C@@]2(C)C[C@@H]3OC(C)(C)O[C@@H]3C[C@@H]12`: the CI was 0.22.

Tested on in another data set: not listed separately
In words: Synergistic cytotoxicity against mouse L5178 cells expressing human ABCB1 assessed as combination index at ED90 using 30:1 test compound to doxorubicin ratio after 48 hrs by MTT-based checkerboard microplate method. Format: functional.
Conditions: not given
The essentials: as §2
As to `CCO/N=C1/C=C2C3=CC[C@H]([C@@]4(C)OC(C)(C)O[C@@H]4CCC(C)(C)O)[C@@]3(C)CC[C@@H]2[C@@]2(C)C[C@@H]3OC(C)(C)O[C@@H]3C[C@@H]12`, the CI is recorded as 0.2.

Tested on in a further data set: not listed separately
In words: Synergistic cytotoxicity against mouse L5178 cells expressing human ABCB1 assessed as combination index at ED50 using 7.5:1 test compound to doxorubicin ratio after 48 hrs by MTT-based checkerboard microplate method. It is filed as functional.
Conditions: not given
The essentials: as §2
On to `CCO/N=C1/C=C2C3=CC[C@H]([C@@]4(C)OC(C)(C)O[C@@H]4CCC(C)(C)O)[C@@]3(C)CC[C@@H]2[C@@]2(C)C[C@@H]3OC(C)(C)O[C@@H]3C[C@@H]12`, for which the CI was 0.21.

Tested on in the next data set: not listed separately
In words: Synergistic cytotoxicity against mouse L5178 cells expressing human ABCB1 assessed as combination index at ED75 using 7.5:1 test compound to doxorubicin ratio after 48 hrs by MTT-based checkerboard microplate method. Format: functional.
Conditions: not given
The essentials:
as §2
Take `CCO/N=C1/C=C2C3=CC[C@H]([C@@]4(C)OC(C)(C)O[C@@H]4CCC(C)(C)O)[C@@]3(C)CC[C@@H]2[C@@]2(C)C[C@@H]3OC(C)(C)O[C@@H]3C[C@@H]12`: the CI came out at 0.14.
